The results in this text go back to ChEMBL document CHEMBL1146182, “Synthesis and cytotoxic evaluation of combretafurans, potential scaffolds for dual-action antitumoral agents” (J Med Chem, 2006).

The source made the active and inactive calls. The calls are words filed in the database; no cut-off is given here.

For experiment [1], the system named is SH-SY5Y. Put plainly: Cytotoxicity against SHSY5Y cell line by MTT assay. Particulars: Homo sapiens. It counts as functional, cell-based. For orientation: Tetrazolium assays rely on reduction of a dye to a coloured formazan, in cell work by metabolically active cells.
Experiment [2] concerns the target T1, Tubulin (Homo sapiens) (UniProt P68371+Q9H4B7+P0DPH7+P68366+Q13509+Q71U36+P04350+Q3ZCM7+P07437+P68363+Q9BQE3+Q6PEY2+Q13885+Q9BVA1+Q9BUF5). Put plainly: Inhibition of tubulin polymerization. It counts as protein-complex assay. A digest of the protocol: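 Whole-cell (in vivo) tubulin polymerization assay in neuroblastoma cells. Cells are incubated overnight with a high inhibitor concentration. Proteins are then extracted in the presence of paclitaxel so that the tubulin polymerization state is frozen at extraction.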

In experiment [3] the test system is SH-SY5Y. The experiment in a line: Cell cycle arrest in SHSY5Y cells by accumulation at G2 phase after 4 hrs. It is filed as functional, Homo sapiens.
Experiment [4] has as its system SH-SY5Y. The experiment in a line: Cell cycle arrest in SHSY5Y cells by accumulation at G2 phase after 24 hrs. It counts as functional, Homo sapiens.
The subject of experiment [5] is SH-SY5Y. The experiment in a line: Cell cycle arrest in SHSY5Y cells by accumulation at S phase after 8 hrs. It is filed as functional, Homo sapiens.
Experiment [6] concerns SH-SY5Y. The experiment in a line: Cell cycle arrest in SHSY5Y cells by accumulation at G1 phase after 8 hrs. It counts as functional, Homo sapiens.
In experiment [7] the test system is SH-SY5Y. The experiment in a line: Cell cycle arrest in SHSY5Y cells by accumulation at G1 phase after 4 hrs. It counts as functional, Homo sapiens.
Experiment [8] relates to SH-SY5Y. The experiment in a line: Cell cycle arrest in SHSY5Y cells by accumulation at G2 phase after 12 hrs. It counts as functional, Homo sapiens.
The test system of experiment [9] is SH-SY5Y. Put plainly: Cell cycle arrest in SHSY5Y cells by accumulation at S phase after 12 hrs. It counts as functional, Homo sapiens.
For experiment [10], the system named is SH-SY5Y. Put plainly: Cell cycle arrest in SHSY5Y cells by accumulation at G1 phase after 12 hrs. It counts as functional, Homo sapiens.
Experiment [11] relates to SH-SY5Y. The experiment in a line: Cell cycle arrest in SHSY5Y cells by accumulation at S phase after 4 hrs. It is filed as functional, Homo sapiens.
For experiment [12], the system named is SH-SY5Y. The experiment in a line: Cell cycle arrest in SHSY5Y cells by accumulation at G2 phase after 8 hrs. It counts as functional, Homo sapiens.
In experiment [13] the test system is SH-SY5Y. The experiment in a line: Cell cycle arrest in SHSY5Y cells by accumulation at G1 phase after 24 hrs. It counts as functional, Homo sapiens.
Experiment [14] relates to SH-SY5Y. Put plainly: Cell cycle arrest in SHSY5Y cells by accumulation at S phase after 24 hrs. It counts as functional, Homo sapiens.
Experiment [15] deals with T1, Tubulin (Homo sapiens). The experiment in a line: Induction of tubulin depolymerization at 2.9 nM after 24 hrs. It counts as protein-complex assay.
For experiment [16], the target named is T1, Tubulin (Homo sapiens). Put plainly: Induction of tubulin depolymerization at 231 nM after 24 hrs. It is filed as protein-complex assay.
Experiment [17] has as its system SH-SY5Y. The experiment in a line: Cytotoxicity against SHSY5Y cell line upto 1 uM by MTT assay. It is filed as functional, cell-based. Particulars: Homo sapiens.
In experiment [18] the target is T1, Tubulin (Homo sapiens). Put plainly: Induction of tubulin depolymerization at 35.8 nM after 24 hrs. It is filed as protein-complex assay.

Molecule `COc1ccc(-c2cocc2-c2cc(OC)c(OC)c(OC)c2)cc1` gave an IC50 in the experiment with SH-SY5Y [1] of 39 nM. In other words, the double-digit nanomolar range.

On to `COc1ccc(-c2c(-c3cc(OC)c(OC)c(OC)c3)coc2/C=N/NC(=O)CCCC(=O)O)cc1`, for which, at Tubulin (Homo sapiens) [2], the outcome was Active. The molecule further returned an IC50 with SH-SY5Y [1] of 1670 nM.

As to `COc1ccc(/C=C\c2cc(OC)c(OC)c(OC)c2)cc1O` [COMBRETASTATIN A4], the outcome at Tubulin (Homo sapiens) [2] was Active. In addition, the Activity turned out to be 82% in the experiment with SH-SY5Y [3]; 92% in the experiment on SH-SY5Y [4]; 79% in the experiment with SH-SY5Y [5]; 66% in the experiment with SH-SY5Y [6]; 69% with SH-SY5Y [7]; 52% in the experiment on SH-SY5Y [8]. For the same molecule, the Activity in the experiment on SH-SY5Y [9] amounted to 83%; in the experiment with SH-SY5Y [10], 64%; in the experiment with SH-SY5Y [11], 49%; in the experiment with SH-SY5Y [12] it was 55%; with SH-SY5Y [13] it was 25%; with SH-SY5Y [14], 83%. Also, the IC50 with SH-SY5Y [1] worked out at 1.6 nM.

Regarding `COc1ccc(-c2cocc2-c2cc(OC)c(OC)c(OC)c2)cc1O`, the result at Tubulin (Homo sapiens) [2] and on Tubulin (Homo sapiens) [15] was Active. In addition, the Activity with SH-SY5Y [3] is listed as 33%; in the experiment with SH-SY5Y [4], 45%; in the experiment on SH-SY5Y [5], 58%; in the experiment on SH-SY5Y [6], 87%; in the experiment on SH-SY5Y [7], 33%; with SH-SY5Y [8], 38%. Further, the Activity in the experiment on SH-SY5Y [9] is 43%; with SH-SY5Y [10], 47%; in the experiment with SH-SY5Y [11], 53%; in the experiment with SH-SY5Y [12] it was 55%; with SH-SY5Y [13] it was 70%; in the experiment with SH-SY5Y [14] it was 85%. The IC50 with SH-SY5Y [1] worked out at 2.9 nM.

Take `COc1ccc(-c2cocc2-c2cc(OC)c(OC)c(OC)c2)cc1N`: the outcome at Tubulin (Homo sapiens) [2] was Active. The same molecule came in with a 50% inhibitory concentration (IC50) in the experiment on SH-SY5Y [1] of 5.1 nM.

`COc1ccc(-c2c(-c3cc(OC)c(OC)c(OC)c3)coc2C=O)cc1`: the outcome on Tubulin (Homo sapiens) [2] and on Tubulin (Homo sapiens) [16] was Active. The Activity with SH-SY5Y [3] is listed as 62%; in the experiment with SH-SY5Y [4], 25%; in the experiment on SH-SY5Y [5], 84%; in the experiment on SH-SY5Y [6], 93%; in the experiment with SH-SY5Y [7], 32%; in the experiment with SH-SY5Y [8] it was 82%. The Activity was 79% in the experiment on SH-SY5Y [9]; 42% in the experiment with SH-SY5Y [10]; 54% with SH-SY5Y [11]; 23% with SH-SY5Y [12]; 77% in the experiment with SH-SY5Y [13]; 29% with SH-SY5Y [14]. In the experiment on SH-SY5Y [1], this molecule gave an IC50 of 231 nM.

Take `COc1ccc(-c2cocc2-c2cc(OC)c(OC)c(OC)c2)cc1[N+](=O)[O-]`: on Tubulin (Homo sapiens) [2], the result was Active. The same molecule displayed a concentration for half-maximal inhibition (IC50) in the experiment with SH-SY5Y [1] of 245 nM.

Regarding `COc1cc(-c2cocc2-c2ccc3c(c2)OCO3)cc(OC)c1OC`, the outcome at Tubulin (Homo sapiens) [2] was Active. Further, the outcome in the experiment with SH-SY5Y [17] was inactive.

Turning to `COc1ccc(-c2coc(C=O)c2-c2cc(OC)c(OC)c(OC)c2)cc1`, the result on Tubulin (Homo sapiens) [2] was Active. The Activity in the experiment with SH-SY5Y [3] was 41%; with SH-SY5Y [4] it was 81%; in the experiment with SH-SY5Y [5] it was 46%; with SH-SY5Y [6], 74%; in the experiment on SH-SY5Y [7] it was 53%; with SH-SY5Y [8] it was 55%. Moreover, the Activity was 39% with SH-SY5Y [9]; 50% in the experiment on SH-SY5Y [10]; 54% with SH-SY5Y [11]; 25% with SH-SY5Y [12]; 58% in the experiment with SH-SY5Y [13]; 78% in the experiment on SH-SY5Y [14]. Moreover, the IC50 in the experiment on SH-SY5Y [1] was 35.8 nM. For the same molecule, the outcome at Tubulin (Homo sapiens) [18] was inactive.

A word on the IC50: it is the point on the concentration scale where inhibition reaches its midpoint.
